# Experiments:
# [1] = target: Tyrosine-protein kinase ABL1 (Homo sapiens, UniProt P00519, T315I); experiment: Inhibition of full length human recombinant N-terminal His-tagged ABL (2 to 1130 residues) T315I mutant expressed in baculovirus expression system using FL-peptide 2 substrate preincubated for 10 mins followed by substrate addition measured after 60 mins by mobility shift assay
# Summary of the method: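 Buffer is 100 mM HEPES pH 7.5, 10 mM MgCl2, 0.004% Tween 20, 1 mM DTT, 0.003% Brij L23. Enzyme and compound sit 10 min before ATP/substrate is added. The reaction runs 60 min at room temperature, is stopped with 10 mM EDTA, and is read by mobility shift.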
# Cytochrome P450 3A4 = Cytochrome P450 3A4 (Homo sapiens, UniProt P08684); experiment: Inhibition of CYP3A4 (unknown origin); format: ADME
# Mus musculus [2] = experiment: Toxicity in NOD-SCID mouse xenografted with human K562 cells over expressing eIF4E assessed as body weight loss at 100 mg/kg, po qd administered through oral gavage for 14 days; format: organism-based; conditions: in vivo, 336 h
# [3] = Clearance in CD1 mouse at 10 mg/kg, iv; format: ADME, organism-based; conditions: in vivo
# [4] = Half life in CD1 mouse at 10 mg/kg, iv; format: ADME, organism-based; conditions: in vivo
# Mus musculus [5] = experiment: Toxicity in NOD-SCID mouse xenografted with human K562 cells over expressing eIF4E assessed as body weight loss at 100 to 200 mg/kg, po qd administered through oral gavage for 14 days; format: organism-based; conditions: in vivo, 336 h
# [6] = Clearance in CD1 mouse at 5 mg/kg, iv; format: ADME, organism-based; conditions: in vivo
# [7] = Half life in CD1 mouse at 5 mg/kg, iv; format: ADME, organism-based; conditions: in vivo
# Chain of Cytochrome P450 3A4 (P08684 whole entry): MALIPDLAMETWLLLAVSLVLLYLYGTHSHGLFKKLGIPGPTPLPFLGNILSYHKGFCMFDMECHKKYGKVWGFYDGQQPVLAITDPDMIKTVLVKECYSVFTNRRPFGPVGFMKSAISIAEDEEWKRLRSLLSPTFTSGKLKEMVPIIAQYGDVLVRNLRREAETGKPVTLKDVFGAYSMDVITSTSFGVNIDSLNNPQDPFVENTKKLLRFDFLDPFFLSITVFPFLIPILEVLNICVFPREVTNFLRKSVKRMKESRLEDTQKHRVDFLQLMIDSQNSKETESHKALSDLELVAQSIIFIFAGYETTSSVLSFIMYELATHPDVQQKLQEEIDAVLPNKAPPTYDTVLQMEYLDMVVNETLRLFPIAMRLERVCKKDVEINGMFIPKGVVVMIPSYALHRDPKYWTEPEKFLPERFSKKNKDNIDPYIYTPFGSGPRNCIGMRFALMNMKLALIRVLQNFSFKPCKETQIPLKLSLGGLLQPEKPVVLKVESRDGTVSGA
SMILES,IC50 [1],IC50 (Cytochrome P450 3A4),Activity (Mus musculus [2]),clearance [3],half-life [4],Activity (Mus musculus [5]),clearance [6],half-life [7]
CN1CCN(Cc2ccc(NC(=O)CNc3ccc(-c4ccc(NC(=O)C5CC5)nc4)cc3F)cc2C(F)(F)F)CC1,20 nM,> 30000 nM,Non-toxic,50 mL/min/kg,2.2 h,,,
CCN1CCN(Cc2ccc(NC(=O)CNc3ccc(-c4ccc(NC(=O)C5CC5)nc4)cc3)cc2C(F)(F)F)CC1,50 nM,> 30000 nM,,,,Non-toxic,45 mL/min/kg,2.14 h

# From ChEMBL document CHEMBL3804768, “Structure-Activity Relationship Studies of Mitogen Activated Protein Kinase Interacting Kinase (MNK) 1 and 2 and BCR-ABL1 Inhibitors Targeting Chronic Myeloid Leukemic Cells” (J Med Chem, 2016)
